Activity calls are given as the source filed them. The calls are words filed in the database; no cut-off is given here.
Columns and labels:
[1] = molecular target: Mu-type opioid receptor (Rattus norvegicus) (UniProt P33535); experiment: Inhibition of MOPr desensitization in wistar rat LC neuron cells assessed as Met-Enk response at 3 uM incubated for 15 mins relative to control
Target sequence in this assay (P33535 whole entry, the tested form may be a part): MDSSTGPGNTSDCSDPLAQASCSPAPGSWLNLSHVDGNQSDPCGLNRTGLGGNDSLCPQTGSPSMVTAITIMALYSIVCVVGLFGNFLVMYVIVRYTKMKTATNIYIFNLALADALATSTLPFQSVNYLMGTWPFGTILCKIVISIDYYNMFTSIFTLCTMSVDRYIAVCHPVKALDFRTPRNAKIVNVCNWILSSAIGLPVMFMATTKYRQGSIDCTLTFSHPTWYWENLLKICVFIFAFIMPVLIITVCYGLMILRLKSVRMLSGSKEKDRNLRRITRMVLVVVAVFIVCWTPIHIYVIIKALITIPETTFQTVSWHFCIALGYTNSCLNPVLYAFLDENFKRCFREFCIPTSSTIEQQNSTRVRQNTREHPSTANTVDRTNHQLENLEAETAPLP

[2] = molecular target: Serine/threonine-protein kinase 3 (Homo sapiens) (UniProt Q13188); experiment: Inhibition of human MST2 assessed as remaining activity at 1 uM in presence of 32ATP relative to control
In short: (§1)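 Express panel of 52 purified human kinases run in vitro. Kinase activity was measured directly by a radioactive filter-binding assay with ³²ATP, at ATP levels at or below each kinase's calculated Km for ATP. The compound was tested at 1 μM. Each assay was run in duplicate, and activity is given as the mean percentage (with S.D.) of activity without inhibitor.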

[3] = molecular target: Mu-type opioid receptor (Rattus norvegicus) (UniProt P33535); experiment: Inhibition of HA-tagged rat MOPr stably expressing in HEK293 cells assessed as increase in DAMGO-induced ERK1/2 phosphorylation level at 3 to 30 uM preincubated for 30 mins by westernblot analysis; type: functional, cell-based; settings: dose 3-30 µM
In short: (§2)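 HEK 293 cells stably expressing HA-tagged rat MOPr were grown to 90% confluence and serum-starved 24 h. Inhibitor was added for 30 min, then DAMGO 10 μM for 5 min. pERK1/2 was measured by Western blot with ECL detection. Densitometry was done in duplicate, normalized to total ERK1/2 and expressed as % of maximal DAMGO response; n = 4.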
Target sequence in this assay (P33535 whole entry, the tested form may be a part): as above

[4] = molecular target: Mu-type opioid receptor (Rattus norvegicus) (UniProt P33535); experiment: Inhibition of MOPr desensitization (unknown origin) assessed as reduction in the morphine induced desensitization at 3 to 30 uM incubated for 15 mins; settings: dose 3-30 µM
Target sequence in this assay (P33535 whole entry, looked up, the tested form may be a part): as the sequence (P33535 whole entry, the tested form may be a part) above

[5] = molecular target: Serine/threonine-protein kinase Nek6 (Homo sapiens) (UniProt Q9HC98); experiment: Inhibition of human NEK6 assessed as remaining activity at 1 uM in presence of 32ATP relative to control
In short: as §1

[6] = molecular target: cAMP-dependent protein kinase (PKA) (Homo sapiens) (UniProt P22694+P17612+P22612); experiment: Inhibition of human PKA assessed as remaining activity at 1 uM in presence of 32ATP relative to control; type: protein assay
In short: as §1

[7] = molecular target: Ribosomal protein S6 kinase alpha-5 (Homo sapiens) (UniProt O75582); experiment: Inhibition of human MSK1 at 1 uM in presence of 32ATP relative to control
In short: as §1

[8] = molecular target: Mitogen-activated protein kinase 3 (Homo sapiens) (UniProt P27361); experiment: Inhibition of human ERK1 assessed as remaining activity at 1 uM in presence of 32ATP relative to control
In short: as §1

[9] = molecular target: Serine/threonine-protein kinase Sgk1 (Homo sapiens) (UniProt O00141); experiment: Inhibition of human SGK1 assessed as remaining activity at 1 uM in presence of 32ATP relative to control
Serine/threonine-protein kinase Sgk1 (Homo sapiens), sequence (O00141 whole entry): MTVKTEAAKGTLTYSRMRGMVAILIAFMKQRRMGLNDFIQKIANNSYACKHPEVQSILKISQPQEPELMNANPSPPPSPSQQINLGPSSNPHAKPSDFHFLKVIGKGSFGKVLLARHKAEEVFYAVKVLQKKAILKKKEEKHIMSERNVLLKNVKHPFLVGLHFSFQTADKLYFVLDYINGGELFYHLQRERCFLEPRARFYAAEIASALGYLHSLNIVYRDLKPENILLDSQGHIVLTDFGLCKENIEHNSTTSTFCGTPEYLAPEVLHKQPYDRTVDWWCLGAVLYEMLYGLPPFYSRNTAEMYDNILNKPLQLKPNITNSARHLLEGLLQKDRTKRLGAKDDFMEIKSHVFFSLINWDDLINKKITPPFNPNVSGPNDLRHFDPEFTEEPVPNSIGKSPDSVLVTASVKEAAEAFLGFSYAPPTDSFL
In short: as §1

[10] = molecular target: Serine/threonine-protein kinase Sgk1 (Homo sapiens) (UniProt O00141); experiment: Inhibition of human SGK1 at 1 uM in presence of 32ATP relative to control
In short: as §1

[11] = molecular target: 3-phosphoinositide-dependent protein kinase 1 (Homo sapiens) (UniProt O15530); experiment: Inhibition of human PDK1 assessed as remaining activity at 1 uM in presence of 32ATP relative to control
3-phosphoinositide-dependent protein kinase 1 (Homo sapiens), sequence (O15530 whole entry, looked up): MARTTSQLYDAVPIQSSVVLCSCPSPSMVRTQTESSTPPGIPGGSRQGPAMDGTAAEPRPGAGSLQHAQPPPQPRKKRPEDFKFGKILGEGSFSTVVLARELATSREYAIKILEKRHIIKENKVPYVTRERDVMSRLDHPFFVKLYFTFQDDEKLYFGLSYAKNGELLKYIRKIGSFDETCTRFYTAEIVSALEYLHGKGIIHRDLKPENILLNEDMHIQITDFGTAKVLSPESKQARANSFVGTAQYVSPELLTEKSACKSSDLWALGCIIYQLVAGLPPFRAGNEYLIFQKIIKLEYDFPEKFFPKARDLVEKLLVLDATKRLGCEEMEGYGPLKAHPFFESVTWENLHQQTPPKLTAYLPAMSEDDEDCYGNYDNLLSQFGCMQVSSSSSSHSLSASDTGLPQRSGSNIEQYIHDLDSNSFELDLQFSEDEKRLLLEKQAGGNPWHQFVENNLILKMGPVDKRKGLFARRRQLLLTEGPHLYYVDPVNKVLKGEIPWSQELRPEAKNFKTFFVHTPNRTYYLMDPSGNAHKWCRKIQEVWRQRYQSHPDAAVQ

[12] = molecular target: Mitogen-activated protein kinase 8 (Homo sapiens) (UniProt P45983); experiment: Inhibition of human JNK1 assessed as remaining activity at 1 uM in presence of 32ATP relative to control
In short: as §1

[13] = molecular target: Tyrosine-protein kinase JAK2 (Homo sapiens) (UniProt O60674); experiment: Inhibition of human JAK2 assessed as remaining activity at 1 uM in presence of 32ATP relative to control
Tyrosine-protein kinase JAK2 (Homo sapiens), sequence (O60674 whole entry): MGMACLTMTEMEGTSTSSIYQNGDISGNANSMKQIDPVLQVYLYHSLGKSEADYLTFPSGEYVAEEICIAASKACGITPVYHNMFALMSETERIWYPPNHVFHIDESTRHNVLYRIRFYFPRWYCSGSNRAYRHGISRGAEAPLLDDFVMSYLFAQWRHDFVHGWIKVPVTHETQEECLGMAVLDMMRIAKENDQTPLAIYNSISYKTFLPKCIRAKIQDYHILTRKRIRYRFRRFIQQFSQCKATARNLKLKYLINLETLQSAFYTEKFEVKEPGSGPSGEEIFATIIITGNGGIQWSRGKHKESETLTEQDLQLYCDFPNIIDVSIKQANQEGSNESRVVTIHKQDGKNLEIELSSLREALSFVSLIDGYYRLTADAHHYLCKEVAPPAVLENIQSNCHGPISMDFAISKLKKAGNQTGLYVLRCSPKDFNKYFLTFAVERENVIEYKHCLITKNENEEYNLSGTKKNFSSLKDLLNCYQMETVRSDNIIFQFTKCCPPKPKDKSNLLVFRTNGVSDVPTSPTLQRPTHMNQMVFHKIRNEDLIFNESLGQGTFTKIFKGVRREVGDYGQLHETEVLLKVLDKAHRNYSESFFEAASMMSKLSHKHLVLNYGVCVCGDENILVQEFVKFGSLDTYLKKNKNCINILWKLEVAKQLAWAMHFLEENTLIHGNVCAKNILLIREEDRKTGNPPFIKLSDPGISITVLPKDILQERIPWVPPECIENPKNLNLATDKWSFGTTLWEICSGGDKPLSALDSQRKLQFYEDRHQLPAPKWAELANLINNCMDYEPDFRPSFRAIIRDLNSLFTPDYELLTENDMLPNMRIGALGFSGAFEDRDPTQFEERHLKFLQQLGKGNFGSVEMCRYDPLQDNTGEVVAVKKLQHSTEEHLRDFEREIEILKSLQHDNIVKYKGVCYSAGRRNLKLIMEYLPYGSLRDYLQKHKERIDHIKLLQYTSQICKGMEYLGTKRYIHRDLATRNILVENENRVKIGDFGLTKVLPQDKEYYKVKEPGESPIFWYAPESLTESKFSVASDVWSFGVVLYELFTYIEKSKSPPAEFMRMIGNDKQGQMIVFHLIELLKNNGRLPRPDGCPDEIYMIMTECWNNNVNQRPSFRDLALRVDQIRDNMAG
In short: as §1

[14] = molecular target: Serine/threonine-protein kinase N2 (Homo sapiens) (UniProt Q16513); experiment: Inhibition of human PRK2 assessed as remaining activity at 1 uM in presence of 32ATP relative to control
Serine/threonine-protein kinase N2 (Homo sapiens), sequence (Q16513 whole entry, looked up): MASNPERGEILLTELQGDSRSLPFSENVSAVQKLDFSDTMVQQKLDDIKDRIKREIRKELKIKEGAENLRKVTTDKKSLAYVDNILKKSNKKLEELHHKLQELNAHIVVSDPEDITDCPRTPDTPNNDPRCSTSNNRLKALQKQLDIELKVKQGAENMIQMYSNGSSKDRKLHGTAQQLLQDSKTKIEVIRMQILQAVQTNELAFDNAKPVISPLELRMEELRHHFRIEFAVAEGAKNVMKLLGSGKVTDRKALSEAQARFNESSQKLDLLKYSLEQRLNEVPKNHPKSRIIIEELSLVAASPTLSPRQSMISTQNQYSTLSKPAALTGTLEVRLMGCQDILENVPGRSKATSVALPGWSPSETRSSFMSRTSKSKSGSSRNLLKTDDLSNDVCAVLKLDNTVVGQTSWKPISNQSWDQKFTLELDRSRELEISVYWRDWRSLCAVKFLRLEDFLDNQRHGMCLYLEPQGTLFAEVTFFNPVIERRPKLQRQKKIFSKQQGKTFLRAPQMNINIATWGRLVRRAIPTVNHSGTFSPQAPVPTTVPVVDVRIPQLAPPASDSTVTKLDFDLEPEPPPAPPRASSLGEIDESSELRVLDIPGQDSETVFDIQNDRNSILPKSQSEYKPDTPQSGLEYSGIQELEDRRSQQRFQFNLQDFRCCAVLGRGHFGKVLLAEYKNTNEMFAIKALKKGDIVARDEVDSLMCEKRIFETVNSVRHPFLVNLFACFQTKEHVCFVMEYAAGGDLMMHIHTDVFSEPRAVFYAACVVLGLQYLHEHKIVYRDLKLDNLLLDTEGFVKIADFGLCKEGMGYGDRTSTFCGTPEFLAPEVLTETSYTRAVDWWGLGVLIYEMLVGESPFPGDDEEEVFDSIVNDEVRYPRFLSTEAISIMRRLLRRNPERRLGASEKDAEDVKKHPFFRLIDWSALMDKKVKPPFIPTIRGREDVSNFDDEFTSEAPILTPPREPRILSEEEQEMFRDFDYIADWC
In short: as §1

[15] = molecular target: Mu-type opioid receptor (Rattus norvegicus) (UniProt P33535); experiment: Inhibition of MOPr desensitization in wistar rat LC neuron cells assessed as reduction in the DAMGO induced desensitization at 3 to 100 uM incubated for 15 mins before; type: functional, cell-based; settings: dose 3-100 µM
In short: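 Rat LC neurons (Wistar, 5–8 weeks) were recorded by whole-cell patch clamp. DAMGO 10 μM was superfused for 12 min to desensitize, then the maximal morphine 30 μM response was measured at plateau. Inhibitor was superfused beforehand; n = 4; ANOVA.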
Target sequence in this assay (P33535 whole entry, the tested form may be a part): as the sequence (P33535 whole entry, the tested form may be a part) above

[16] = molecular target: Mu-type opioid receptor (Rattus norvegicus) (UniProt P33535); experiment: Inhibition of HA-tagged rat MOPr stably expressing in HEK293 cells assessed as increase in ERK1/2 phosphorylation level at 30 uM preincubated for 30 mins by westernblot analysis; type: functional, cell-based
In short: as §2
Target sequence in this assay (P33535 whole entry, the tested form may be a part): as above

[17] = molecular target: Mu-type opioid receptor (Mus musculus) (UniProt P42866); experiment: Inhibition of MOPr desensitization in C57BL/6J mouse LC neuron cells assessed as reduction in the Met-Enk induced desensitization at 3 uM incubated for 15 mins before
Homo sapiens = organism: Homo sapiens; experiment: Inhibition of human VEGFR assessed as remaining activity at 1 uM in presence of 32ATP relative to control
In short: as §1

[18] = molecular target: Casein kinase 2 (Homo sapiens) (UniProt P67870+P68400+P19784+Q8NEV1); experiment: Inhibition of human CK2 assessed as remaining activity at 1 uM in presence of 32ATP relative to control; type: protein assay
In short: (§3)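 Express screen of 52 purified human kinases run as a radioactive filter-binding assay with 32ATP, at 1 μM inhibitor. ATP was at or below each kinase's calculated Km. Activity is given as percent of the activity without inhibitor. Run in duplicate; mean with S.D.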

[19] = molecular target: Serine/threonine-protein kinase STK11 (Homo sapiens) (UniProt Q15831); experiment: Inhibition of human LKB1 assessed as remaining activity at 1 uM in presence of 32ATP relative to control
Serine/threonine-protein kinase STK11 (Homo sapiens), sequence (Q15831 whole entry): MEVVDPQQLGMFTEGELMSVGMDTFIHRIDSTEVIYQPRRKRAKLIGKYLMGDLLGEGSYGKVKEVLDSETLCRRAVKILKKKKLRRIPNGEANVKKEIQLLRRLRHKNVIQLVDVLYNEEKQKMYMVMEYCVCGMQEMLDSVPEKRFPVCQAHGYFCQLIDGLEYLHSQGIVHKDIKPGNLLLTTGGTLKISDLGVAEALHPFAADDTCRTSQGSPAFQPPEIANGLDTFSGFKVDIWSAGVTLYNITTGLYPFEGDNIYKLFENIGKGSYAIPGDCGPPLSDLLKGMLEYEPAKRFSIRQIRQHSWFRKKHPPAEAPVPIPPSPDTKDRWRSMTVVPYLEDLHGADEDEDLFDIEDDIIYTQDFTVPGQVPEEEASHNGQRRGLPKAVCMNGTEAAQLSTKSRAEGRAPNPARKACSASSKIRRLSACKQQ
In short: as §1

[20] = molecular target: Calcium/calmodulin-dependent protein kinase type 1 (Homo sapiens) (UniProt Q14012); experiment: Inhibition of human CAMK1 assessed as remaining activity at 1 uM in presence of 32ATP relative to control
Calcium/calmodulin-dependent protein kinase type 1 (Homo sapiens), sequence (Q14012 whole entry, looked up): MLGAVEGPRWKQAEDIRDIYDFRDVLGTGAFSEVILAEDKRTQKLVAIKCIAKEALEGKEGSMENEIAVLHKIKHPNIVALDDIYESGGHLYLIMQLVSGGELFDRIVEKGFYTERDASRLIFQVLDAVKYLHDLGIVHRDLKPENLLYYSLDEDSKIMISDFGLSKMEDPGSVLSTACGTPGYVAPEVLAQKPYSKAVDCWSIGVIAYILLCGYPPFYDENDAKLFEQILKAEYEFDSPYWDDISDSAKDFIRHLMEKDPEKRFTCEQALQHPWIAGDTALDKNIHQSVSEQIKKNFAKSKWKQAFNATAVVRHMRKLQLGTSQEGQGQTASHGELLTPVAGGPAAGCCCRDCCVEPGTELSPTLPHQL
In short: as §3

[21] = molecular target: Mu-type opioid receptor (Rattus norvegicus) (UniProt P33535); experiment: Inhibition of MOPr desensitization (unknown origin) assessed as reduction in the DAMGO induced desensitization at 3 to 30 uM incubated for 15 mins; settings: dose 3-30 µM
Target sequence in this assay (P33535 whole entry, looked up, the tested form may be a part): as the sequence (P33535 whole entry, the tested form may be a part) above

[22] = molecular target: Ephrin type-A receptor 2 (Homo sapiens) (UniProt P29317); experiment: Inhibition of human EPHA2 assessed as remaining activity at 1 uM in presence of 32ATP relative to control
In short: as §1

[23] = molecular target: Mu-type opioid receptor (Rattus norvegicus) (UniProt P33535); experiment: Inhibition of MOPr desensitization in wistar rat LC neuron cells assessed as reduction in the DAMGO induced desensitization at 30 uM incubated for 15 mins before in the presence of GF109203X; type: functional, cell-based
Target sequence in this assay (P33535 whole entry, the tested form may be a part): as above

[24] = molecular target: Serine/threonine-protein kinase N2 (Homo sapiens) (UniProt Q16513); experiment: Inhibition of human PRK2 at 1 uM in presence of 32ATP relative to control
In short: as §1

In the case of Cn1c(CNc2cccc(C(=O)NCc3ccccc3C(F)(F)F)c2)nnc1-c1ccncc1, the Met-Enk (600 nM) response, % of initial [1] is reported as 94%, the Activity [2] is reported as 89% and the inhibition [3] is reported as “inactive”. For the same compound, the inhibition [4] was “Active”, the Activity [5] was 95% and the Activity [6] was 95%. For the same compound, the inhibition [7] was greater than 50%, the Activity [8] was 83% and the Activity [9] was 31%. For the same compound, the inhibition [10] was 69%, the Activity [11] was 93% and the Activity [12] was 93%. The Activity [13] was 94%, the Activity [14] was 7% and the inhibition [15] was “Active”. The inhibition [16] was “Active”, the inhibition [17] was “Active” and the Activity (Homo sapiens) was 79%. For the same compound, the Activity [18] was 106%, the Activity [19] was 91% and the Activity [20] was 101%. The inhibition [21] was “Active”, the Activity [22] was 85% and the inhibition [23] was “inactive”. For the same compound, the inhibition [24] was 93%.
